B1: tRNA (parent)
chain: GUUCCGUUGGCGUAAUGGUAACGCGUCUCCCUCCUAAGGAGAAGACUGCGGGUUCGAGUCCCGUACGGAACG

Variants at the floor of the assay were thinned out.

The data set covers variants of B1. Nature of the data set: yeast fitness relative to wild type (ratio to wild type); higher = fitter; tRNA-Arg(CCU), competitive growth, 37 C, YPD. The method, boiled down: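 Gene amplicons from the start population and from each of six end populations were read by 100-nucleotide paired-end sequencing. Those end populations came from pooled Saccharomyces cerevisiae strains carrying tRNA-Arg(CCU) gene variants at the native locus, competed in YPD at 37°C for 24 hours. Fitness relative to wild type was worked out from changes in genotype frequencies. Genotypes needed ≥ 100 starting reads, and estimates < 0.5 were set to 0.5.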
As for GUUCGCUUGGCGUAAUGGUAACGCGUCUCCCUCCUAAGGAGAAGACUGAGGGUUCGAGUCCCGUACGGAACG [C5G G6C C49A], the yeast fitness is not above 0.5. To GUUCGGUUGCCGGAAUGGUAACGCGUCUCCCUCCUACGGAGAAGACUGCGGGUUCAAGUCCCGUUCGGAACG [C5G G10C U13G A37C G56A A65U] belongs 0.64; to GUUCGCUUGGCGUAAUGGUAACGCGUCUCCCUCCUAAGGAGAAGACUACGGGUUCGAGUCCCGUACGGAACG [C5G G6C G48A], 1.06. Regarding GUUCGGUUGCCGUAAUGGUAACGCGUCUCCCUCCUAAGGAGAUGACUGCGGGUCCGAGUCCCGUACGGAACG [C5G G10C A43U U54C], the yeast fitness was not above 0.5. To GUUCGCUUGGCGUAAUGGUAACGCGUCUCCCUCUUAACGAGAAGACUGCGGGUUCGAGUCCCGUACGGAACG [C5G G6C C34U G38C] belongs 0.749; to GUUCGAUUGGCGUAGUGGUAACGCGUCUCCCUCCUAAGGAGAAGACUGCGGGUUCGAGUCCCGUACGGAACG [C5G G6A A15G], not above 0.5. To GUUCGGUUGGCGUAAUGGUAACGCGUCUCCCUCCUAAGGAGAAGACUGCGGGUUCGAGUCAUGUUCGGCACG [C5G C61A C62U A65U A69C] belongs not above 0.5; to GUUCGGUUCGCGUAAUGGUAACGCGUCUCCCUCCUAAGGAGAAGACCGCGGGUUCGAGUCCCGUUCGGAACG [C5G G9C U47C A65U], not above 0.5; to GUUCGGUUGGCGUAAUGGUAACGCGUCUCCCUCCUAAGGAGAAGACUGGGAGUUCGAGUCCCGUACGGAACG [C5G C49G G51A], not above 0.5. In the case of GUUCGGUUGGCGUAAUGGUAACGCGUCUCCCUCCUAAGGAGAAGACUGCGGGUUCGAGUCCAGUACGGAACG [C5G C62A] it was 0.697; in that of GUUCGGUUGGCGUAAUGGUAACGCGUCUCCCUCCUAAGGAGAAGACUGCGGGUUCGAGUCCUGUACGGAACG [C5G C62U], 0.79; in that of GUUCGGUUGGCGUAAUGGUAACGCGUCUCCCUCCUAAGGAGAAGACUGCGGGUUCGAGUCCGGUUCGGAACG [C5G C62G A65U], not above 0.5. On to GUUCGGUUGAGGUAAGGGUAACGCGUCUCCCUGCUAAGGAGAAGACUGCGGGUUCGAGUCCCGUAUGGAACG [C5G G10A C11G U16G C33G C66U], for which the yeast fitness was not above 0.5. As to GUUCGGUUGGCCUAAUGGUAACGCGUCUCCCUCCUAAGGAGAAGACUGUGGGUUCGAGUCCCGUACGGAACG [C5G G12C C49U], the yeast fitness was 0.584. In the case of GUUCGGUUGGCGUAAUGGUAACGCGUCUCCCUCCUAAGGAGAAGACUGAGGGUUCGAGUCCCAUACGGAACG [C5G C49A G63A] it was not above 0.5; in that of GUUCGGUUGGCGUAAUGGUAACGCGUCUCCCUCCUAAGGAGAAGACUGCGGGUUCGAGUCCCGUAGGGAACG [C5G C66G], 0.781. In the case of GUUCGGUUGCCGUAAUGGUAACGCGUCUACCUCCUAAGGAGAAGACUGCGGGUUCGAGUCCCGUACGGAACG [C5G G10C C29A] it was not above 0.5.

In the case of GUUCGGUUCGCGUAAUGGUAACGCGUCUCCCUCCUAAGGCGAAGACUGCGGGUUCGAAUCCCGUACGGAACG [C5G G9C A40C G58A], the yeast fitness was not above 0.5. In the case of GUUCGGUUGGCCUAAUGGUAACGCGUCUCCCUCCUAAGGAGAAGCUUGCGGGUUUGAGUCCUGUACGGAACG [C5G G12C A45C C46U C55U C62U] it was not above 0.5. In the case of GUUCGGUUGGCGUAAUGGUAACGCGUCUCCCUCCUAAGGAGAAGAUUGCGGGAUCGAGUCCCGUACGGAACG [C5G C46U U53A] it was 0.529; in that of GUUCGAUUGGCGUAAUGGUAACGCGUCUUCCUGCUAAAGAGAAGACUGCGGGUUCGAGGCCCGUACGGAACG [C5G G6A C29U C33G G38A U59G], 0.562.

As for GUUCGGUUGGCCUAAUGAUAACGUGUCUUCCUCCUGAGGAGAAGACUGCGGGUUCGAGUCCCGUACGGCACG [C5G G12C G18A C24U C29U A36G A69C], the yeast fitness is not above 0.5. In the case of GUUCGGUUGACGUAAUGGUAACGCGUCUCCCUCCUAAGGAGGAGACUGCGGGUUUGAGUCCCGUACGGACCG [C5G G10A A42G C55U A70C] it was not above 0.5. GUUCGGUUGGCAUAAUGGUAACGCGUCUCCCUCCUAAGGAGAAGACUGGGGGUUCGAGUCCCGUACGCAACG [C5G G12A C49G G68C]: the yeast fitness was not above 0.5.

Consider GUUCGGUUGGCCUAAUGGUAACGAGUCUCCCUGCUAAGGAGAAGACUGGGGGUUCGAGUCCCGUGCGGAACG [C5G G12C C24A C33G C49G A65G], for which the yeast fitness turned out to be 0.573.

For GUUCGAUUGGCGUAAUGGUAACGCGUCUUCGUGCUAAAGAGAAGACUGCGGGUUCGAGGCCCGUACGGAACG [C5G G6A C29U C31G C33G G38A U59G], the yeast fitness is not above 0.5. To GUUCGGUUCGCGUAAUGGUAACGCGUCUCCCUCCUAAGGAGAAGACUGCGGGUUCGACUCCCGUACGGAACG [C5G G9C G58C] belongs not above 0.5; to GUUCGGUUGACGUAAUGGUAAUGCGUCUCCCUCCUACGGAGAAGACUGCGGGUUCAAGUCCCGUACGGAACG [C5G G10A C22U A37C G56A], not above 0.5. To GUUCGGUUGGCGUAAUGGUAACGCGUCUCCCUCCUAAGGAGAAGACUGGGGGAUCGAGUCCCGUACGGAACG [C5G C49G U53A] belongs not above 0.5; to GUUCGGUUGGCAUAAUGGUAACGCGUCUCCCUCCUAAGGAGAAGACUGCGGGUUCGAGUCCCGUACGGAACG [C5G G12A], 0.932; to GUUCGGUUGGCGUAAUGGUAACGCGUCUCCCUCCUAAGGAGAAGACUGGGGGUUCGAGUCCCGUACGGAACG [C5G C49G], 0.84. To GUUCGGUUGGCGUAAUGGUAACGCGUCUCCCUCCUAAGGAGAAGACUGAGGGUUCGAGUCCCGUACGGAACG [C5G C49A] belongs 0.624; to GUUCGGUUGGCGUAAUAGUCACGCGUCUCCCUCCUAAGGAGAAGACUGCGGGUUCGAGUCCCGUACGGAACG [C5G G17A A20C], not above 0.5. As for GUUCGGUUGGCGUAAUGGUAACGCGUCUCCCUCCUAAGGAGAAGACUGCGGGUUAGAGUCCUGUACGGAACG [C5G C55A C62U], the yeast fitness turned out to be 0.546.

As for GUUCGGUUGCCGUAAUGGUAACGCGUCUCCCUCCUAAGGAGAAGACUGCGGAUACGAGUGCCGUACGGAACG [C5G G10C G52A U54A C60G], the yeast fitness came out at 0.629. Take GUUCGGUUGGCGUAAUGGUAACGCGUCUCCCUCCUAAGGAGAAGACUGCGGGUUCGAGUCUCGUACGGCACG [C5G C61U A69C]: the yeast fitness is not above 0.5.

GUUCGGUUGGCGUAAUGGUAACGCGUCUCCCUCCUAAGGAGAAGACUGCGGGUUCGAGUCUCGUACGGUACG [C5G C61U A69U]: the yeast fitness was determined as 0.775. To GUUCGGUUAGCGUAAUGGUAACGCCUUUCCCUCCUAAGGAGAAGACUGCGGGUUCAAGUCCCGUACGGAACG [C5G G9A G25C C27U G56A] belongs 0.6.

These data come from the RNAGym collection of RNA variant scans (doi:10.1126/science.aae0568).
